Published values pooled from the literature.
Protocols differ between the studies behind these lines.
Target: Phosphatidylinositol 4-phosphate 3-kinase C2 domain-containing subunit beta (PIK3C2B, Homo sapiens, UniProt O00750)

C=CC(=O)N1CCC(C(=O)NCC(=O)N2CCN(c3nc(-c4cnc(N)nc4C(F)F)nc(N4CCOCC4)n3)CC2)CC1 — remaining binding (binding; competition with immobilised ligand; 1 µM): 21%
Cc1cnc(Nc2ccc(C(=O)N3CCC(N4CCCC4)CC3)cc2)nc1-c1cc2ccccc2s1 — remaining binding (binding; competition with immobilised ligand; 1 µM): 99%
c1cnn2ncc(-c3ccnc(N4CCC45COC5)n3)c2c1 — remaining binding (binding; 1 µM): 82%
COCCOc1nc(-c2ccc(Cl)nc2)nc2c1CN(C(=O)c1ncn3ccccc13)CC2 — remaining binding (cell-free assay; competition with immobilised ligand; 0.1 µM): 100%
c1cncc(-c2cccc(Nc3nccc(NC4CCCCC4)n3)c2)c1 — remaining binding (binding; competition with immobilised ligand; 10 µM): 81%
O=C(N[C@H]1CCCCC/C=C\C2C[C@@]2(C(=O)O)NC(=O)[C@@H]2C[C@@H](Oc3ccncc3)CN2C1=O)OC1CCCC1 (stereo partly drawn) — remaining binding (binding; competition with immobilised ligand; 1 µM): 84%
COc1ncc2cc3ccccc3nc2c1C#N — remaining binding (cell-free assay; competition with immobilised ligand; 5 µM): 100%
O=C(c1ccc(Nc2nccc(-c3cc4ccccc4s3)n2)cc1)N1CCC(N2CCCC2)CC1 — remaining binding (binding; competition with immobilised ligand; 1 µM): 99%
CN(C)c1nccc(-c2cnc3ncccn23)n1 — remaining binding (binding; 1 µM): 57%
CCN1CCN(Cc2ccc(C(=O)Nc3ccc(C)c(Oc4ccc5c(c4)CC(=O)N5)c3)cc2C(F)(F)F)CC1 — remaining binding (binding; competition with immobilised ligand; 1 µM): 66%
CN(C)c1ncc(F)c(-c2cnn3ncccc23)n1 — remaining binding (binding; 1 µM): 76%
CNC(=O)[C@@H]1CC[C@@H](n2c(-c3ccc4cnccc4c3)nc3ccc(C(=O)NCc4cccc(C(N)=O)c4)cc32)C1 — remaining binding (binding; competition with immobilised ligand; 1 µM): 100%
CN(c1nccc(-c2cnn3ncccc23)n1)C1CC1 — remaining binding (binding; 1 µM): 100%
CC1=C(C#N)C(c2ccc3c(c2)c(NC(=O)c2ccccc2C)nn3C)C(C#N)=C(C)N1 — remaining binding (cell-free assay; competition with immobilised ligand; 1 µM): 76%
CN(C)c1nccc(-c2cnn3ncccc23)n1 — remaining binding (binding; 1 µM): 100%
CN(c1ccnc(CNc2nc(Nc3ccc4c(c3)CC(=O)N4)ncc2C(F)(F)F)n1)S(C)(=O)=O — remaining binding (cell-free assay; competition with immobilised ligand; 1 µM): 79%
O=C(c1ccc(Nc2ncc(Cl)c(-c3cc4ccccc4s3)n2)cc1)N1CCC(N2CCCC2)CC1 — remaining binding (binding; competition with immobilised ligand; 1 µM): 100%
FC(F)(F)Oc1cccc(-c2cnc3ccc(-c4ccncc4)nn23)c1 — remaining binding (cell-free assay; competition with immobilised ligand; 5 µM): 54%
O=C(Nc1cnc(Oc2ccc(F)cc2)nc1)N1CCc2ncccc2[C@@H]1c1ccc(F)cc1 — remaining binding (cell-free assay; competition with immobilised ligand; 1 µM): 95%
O=C(Nc1c[nH]nc1C(=O)NC1CCNCC1)c1cc(F)cc(F)c1 — remaining binding (binding; competition with immobilised ligand; 1 µM): 100%
C[C@@H]1CN(c2cc(-c3nn(C)c4ccc(OC5(C)CC5)cc34)ncn2)C[C@H](C)O1 — remaining binding (cell-free assay; competition with immobilised ligand; 1 µM): 70%
CC(C)(C)c1ccc(-c2nc(CBr)nn2-c2cccc(O)c2)cc1 — remaining binding (cell-free assay; competition with immobilised ligand; 10 µM): 60%
N[C@H]1CCN(c2nccc(-c3cnn4ncccc34)n2)C1 — remaining binding (binding; 1 µM): 100%
Nc1cnc(N2CCc3cc(S(=O)(=O)Nc4c(F)cc(Cl)cc4F)cc(N4CCCC4=O)c32)nc1 — remaining binding (cell-free assay; competition with immobilised ligand; 1 µM): 83%
